Hits are enriched below; roughly 2.6% of the tested compounds scored in any of these assays.
TAAR1 ag = human TAAR1 agonists, primary screen, Fluo-8 calcium fluorescence, CHO RD-HGA16 cells; vehicle wells 0%, saturating PEA agonist 100%; 360,000 tested, 0.99% active; Trace amine-associated receptor 1 (Homo sapiens), Q96RJ0; activation, % at 3 µM;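 active = activation above the mean activation of all test compounds in the run plus 3 SD, cut at about 38% in these data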
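Test system: RD-HGA16 (CHO) cells co-expressing Gα16 and hTAAR1; dosing: one-point dosing at 3 µM (nominal); timing: 17-24 h seeding, 75 min 37 °C dye, 30 min RT; signal: kinetic Fluo-8 calcium fluorescence; read-out basis: % activation relative to PEA EC100 response; controls: DMSO and PEA EC100; replicates: n 1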
Platelet DG rel = inhibitors of platelet dense granule secretion, primary screen, cell-based, MLPCN, human platelets. human platelet-rich plasma, SFLLRN dense granule ATP release, luminescence. inhibition, %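 (compounds screened at 7.5 µM in platelet-rich plasma)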. 300,000 tested, 0.22% active. AID 1663, 2009;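 active = mean replicate score, as percent of positive control, at or above 50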
VLA-4 inh = inhibition in human VLA-4 binding assay, primary screen, VLA-4 allosteric modulator project, MLPCN library, flow cytometry, VLA-4 expressing cells; Integrin alpha-4 (Homo sapiens), P13612; ligand binding flow cytometry; inhibition, % (about 7 µM as worked out from the volumes in the protocol); 330,000 tested, 0.2% active; AID 2557, 2010; in the data active = inhibition above about 50%
Target sequence (P13612 whole entry, looked up): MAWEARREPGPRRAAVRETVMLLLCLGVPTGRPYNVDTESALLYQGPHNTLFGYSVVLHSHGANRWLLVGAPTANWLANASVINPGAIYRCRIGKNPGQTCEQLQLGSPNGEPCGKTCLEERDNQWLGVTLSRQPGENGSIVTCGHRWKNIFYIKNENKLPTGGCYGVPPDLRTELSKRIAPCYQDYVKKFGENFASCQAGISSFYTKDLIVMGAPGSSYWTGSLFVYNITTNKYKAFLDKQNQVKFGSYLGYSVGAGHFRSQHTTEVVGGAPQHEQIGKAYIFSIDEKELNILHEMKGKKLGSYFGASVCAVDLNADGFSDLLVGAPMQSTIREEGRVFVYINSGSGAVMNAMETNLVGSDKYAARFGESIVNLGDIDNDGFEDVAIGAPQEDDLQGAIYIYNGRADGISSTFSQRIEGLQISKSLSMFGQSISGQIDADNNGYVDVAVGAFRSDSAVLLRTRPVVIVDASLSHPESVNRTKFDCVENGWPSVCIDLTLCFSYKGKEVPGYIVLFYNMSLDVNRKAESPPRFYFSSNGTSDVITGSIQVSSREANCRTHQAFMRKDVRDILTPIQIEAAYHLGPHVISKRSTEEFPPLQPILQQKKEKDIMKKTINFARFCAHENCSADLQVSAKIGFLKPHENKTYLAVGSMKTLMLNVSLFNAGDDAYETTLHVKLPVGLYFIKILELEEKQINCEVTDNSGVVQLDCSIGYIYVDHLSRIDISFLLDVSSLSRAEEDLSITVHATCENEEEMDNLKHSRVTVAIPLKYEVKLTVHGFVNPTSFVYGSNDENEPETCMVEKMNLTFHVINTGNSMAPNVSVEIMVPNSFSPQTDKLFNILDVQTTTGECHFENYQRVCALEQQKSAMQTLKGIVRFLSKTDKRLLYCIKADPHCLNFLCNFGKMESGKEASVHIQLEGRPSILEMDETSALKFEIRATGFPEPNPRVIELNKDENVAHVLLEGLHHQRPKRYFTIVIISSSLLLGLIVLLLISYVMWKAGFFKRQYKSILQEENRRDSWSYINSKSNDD
Rce1 inhib = yeast Rce1p protease inhibitors, primary screen, biochemical, fluorescence, cell-free homogeneous; yeast membranes, quenched prenylated peptide cleavage fluorescence; calls only; 290,000 tested, 0.27% active; AID 2563, 2010;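 active = fall in fluorescence gain of 50% or more versus controls, with final raw signal at or below 3038400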
TAAR1 antagonist = human TAAR1 antagonists, primary screen, Fluo-8 calcium fluorescence, CHO RD-HGA16 cells. Trace amine-associated receptor 1 (Homo sapiens), Q96RJ0. AID 624466, 2012. 360,000 tested, 1.5% active. inhibition, % at 3 µM. antagonist;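 active = inhibition above a per-plate cutoff, the mean inhibition of test compounds on that plate plus 3 SD, cut at about 49% in these data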
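test system = CHO RD-HGA16 cells bearing hTAAR1 | replication = singlicate | controls = DMSO-only wells and EC80 β-PEA-stimulated wells | reagent = EC80 β-phenethylamine stimulus | read-out basis = percent inhibition of PEA-evoked calcium signal, max/basal emission ratio | schedule = seeding 17-24 h prior, 75-min 37 °C, 30-min RT dye loading | signal = kinetic Fluo-8 calcium fluorescence measurement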
A number is an active result; 0 = inactive; - = not tested or not shown; + = active, no number.

SMILES	TAAR1 ag	Platelet DG rel	VLA-4 inh	Rce1 inhib	TAAR1 antagonist
Cc1cc(C)c(C(=O)C(C)OC(=O)c2ccccn2)cc1C (centres undefined)	0	0	0	0	0
Oc1ccc(Oc2ccc(Oc3ccc(O)cc3)cc2)cc1	0	0	0	0	51.3
CCOC(=O)c1nc(Nc2ccc(Nc3ccccc3)cc2)c2ccccc2n1	0	0	-	0	63
NNC(=O)c1ccc(NS(=O)(=O)c2ccc(Br)cc2)cc1	0	0	0	0	0
O=C1CCCN2N=C(SCC(=O)N3CCCCC3)SC2=N1	0	0	0	-	0
CCCCC(c1nc2ccccc2[nH]1)N(C(=O)c1ccccc1)c1ccccc1[N+](=O)[O-] (centres undefined)	0	-	-	-	0
COc1ccc(-c2cc(-c3nc4ccccn4c3NCc3ccccc3)ccc2OC)cc1	0	-	0	-	87.5
O=C(OCc1nnc(-c2ccc([N+](=O)[O-])cc2)o1)c1ccc(F)c(S(=O)(=O)N2CCOCC2)c1	0	-	-	-	0
COC(=O)[C@]12C[C@H](CC(=O)N3CCCC3)C(=O)N(Cc3ccccc3)C1=C[C@H](C1CCCC1)O[C@@H]2C	0	-	-	-	0
CC(C)(C)c1ccc(S(=O)(=O)N2CCN(Cc3cc4c(cc3O)OCO4)CC2)cc1	0	-	0	-	0
O=C(Nc1ccc(N2CCOCC2)c(Cl)c1)c1ccc(Br)o1	0	0	0	0	60.3
COc1ccc(/C=N/NC(=S)NCCc2ccccc2)cc1	0	0	0	0	0
c1ccc(CN2CCC3CC2c2cc(N4CCCCC4)ccc23)cc1 (centres undefined)	0	-	-	-	0
O=C(Nc1cccc(-c2cn3ccccc3n2)c1)C1CC1	0	0	0	+	0
CN1c2ccsc2/C(=N/Nc2ccc(F)cc2)CS1(=O)=O	44	0	0	0	0
OCc1ccc2c(c1)c(-c1ccc3c(c1)OCCO3)c(-c1ccccc1)n2-c1ccccc1	0	-	0	-	62
C[C@@H]1CCCCO[C@@H](CN(C)C(=O)Nc2ccccc2)[C@@H](C)CN([C@H](C)CO)C(=O)c2cc(NC(=O)NC3CCCCC3)ccc2O1	0	-	-	-	0
O=C(c1cc(-c2ccncc2)nc2ccccc12)N1CCN(c2ccccn2)CC1	0	0	0	0	0
O=C(CCN1C(=O)/C(=C/c2ccccc2Cl)SC1=S)Nc1cccnc1	0	0	0	0	50.3
CCC(C)Sc1ccc(-c2nc3ccc(C)cn3c2NCc2ccccc2)cc1OC (centres undefined)	-	0	0	0	-
Cc1cccc(NC(=O)CSc2nc3ccccc3c3nc(CCc4c(C)n[nH]c4C)nn23)c1	0	0	0	0	50.6
COc1ccc(OC)c2c1C(=O)C(Cl)=C(Cl)C2=O	0	66	0	0	71
N=C(N)c1ccc(Cl)cc1	0	0	0	0	0
CCN(CC)S(=O)(=O)c1ccc(Cl)c(NC(=O)COc2ccc(OC)cc2)c1	0	0	0	0	58
Cc1ccc2nc(N(CCCN(C)C)C(=O)c3ccc(S(=O)(=O)N4CCc5ccccc5C4)cc3)sc2c1	45	0	0	0	0
SMILES	TAAR1 ag	Platelet DG rel	VLA-4 inh	Rce1 inhib	TAAR1 antagonist
CCOC(=O)C1(Cc2cccc(OC)c2)CCN(C/C=C/c2ccc(OC)cc2)CC1	0	0	0	0	0
COCCNC(=O)C1CCCN(C(=O)c2cc(-c3ccccc3)cs2)CC1 (centres undefined)	0	-	-	-	0
Cc1ccccc1-c1cc(C(=O)NCC2CC2)nn1CC1CC(c2cccc([N+](=O)[O-])c2)=NO1 (centres undefined)	0	-	0	-	0
Cc1ccc(NC(=O)c2ccc(C#CC3(O)CCCCC3)cc2)cc1C	0	0	0	-	0
O=C(CSc1ncnc2[nH]ncc12)Nc1nc(-c2ccc(F)c(F)c2)cs1	0	0	0	0	61.8
COc1cccc(NC(=O)C2(C)CCN2C(=O)CCc2ccc(Cl)cc2Cl)c1 (centres undefined)	0	-	-	-	0
COCCCn1c(N)c(-c2nc3ccccc3n2C)c2nc3ccccc3nc21	0	0	0	0	49
O=S(=O)(Cc1ccc(Cl)cc1)Oc1ccc(Cl)cc1	0	-	-	-	55
CCOc1ccc2nc(NC(=O)c3ccccn3)sc2c1	0	80.9	0	0	0
O=C(/C=C/c1ccc(Br)o1)Nc1nnc(C2CC2)s1	-	0	0	0	-
COc1ccc(Cc2nnc(NC(=O)c3cccc([N+](=O)[O-])c3C)s2)cc1	61	0	0	0	0
Cc1c(NC(=O)/C=C/c2cn(-c3ccccc3)nc2-c2ccccc2)c(=O)n(-c2ccccc2)n1C	0	0	0	0	52
CC(=O)c1ccc(NC(=O)CSc2ccc(-c3sc(C)nc3C)nn2)cc1	0	0	0	0	64
COc1cccc(/C=C/C(=O)OCC(=O)Nc2ccc(Cl)c(S(=O)(=O)N(C)C)c2)c1OC	0	0	0	+	0
CCC(C)Sc1cc(-c2nc3ccc(C)cn3c2NCc2ccccc2)ccc1OC (centres undefined)	0	0	0	0	72.2
C/C(N)=C(/C#N)C(=O)COC(=O)C1CSC2(c3ccc(F)cc3)CCC(=O)N12 (centres undefined)	0	0	0	0	0
Cc1ccc(/C=N/NC(=O)CNC(=O)c2ccc(C)c([N+](=O)[O-])c2)o1	0	0	0	0	0
Cc1cc(/C=N/NC(N)=S)c(C)n1-c1ccc(Cl)c(Cl)c1	0	0	0	0	50
COc1ccccc1CCn1cnc(-c2ccc(F)cc2F)c1CC(C)C	0	-	-	-	0
O=C1c2cccc(O)c2C(=O)c2c(O)cc(CO)cc21	-	0	0	0	-
O=C1c2ccccc2C(=O)N1CCCCc1cn(C[C@H]2CC[C@@H]([C@@H]3CC[C@H](Cn4cc(CCCCN5C(=O)c6ccccc6C5=O)nn4)O3)O2)nn1	0	-	0	-	55
CC1(C(=O)NCc2ccc(C(F)(F)F)cc2)CCN1Cc1ccccc1OC(F)F (centres undefined)	0	-	-	-	55.6
COC(=O)N1C[C@H](OC(=O)c2ccc(-c3ccccc3)cc2)[C@H]2C[C@@H]1c1ccccc1O2	0	-	-	-	0
O=C(CN1CCN(c2ccccc2)CC1)N1N=CCC1c1ccccc1 (centres undefined)	0	78	0	0	0
CCN(Cc1ccccc1)c1ccc(/C=N/N=C(N)N)cc1	0	0	0	+	0
O=c1oc2ccc(C#CC3(O)CCCCC3)cc2cc1-n1cc(C2(O)CCCCC2)nn1	0	-	0	-	52.6
Cc1ccccc1N(C(=O)Cc1cccs1)C(C(=O)NCC1CCCO1)c1cccnc1 (centres undefined)	0	0	0	0	0
Cc1ccc2nc(NC(=O)c3ccccn3)sc2c1	0	0	0	0	0
N/C(=N\N=C\c1ccc(O)c(O)c1)c1nonc1N	0	104.8	0	0	0
Cc1cccc2sc(N(CCCN(C)C)C(=O)c3ccc(S(=O)(=O)N4CCc5ccccc5C4)cc3)nc12	39	0	0	0	0
